According to ChEMBL document CHEMBL1759937, “Pyridinesulfonylureas and pyridinesulfonamides as selective bombesin receptor subtype-3 (BRS-3) agonists” (Bioorg Med Chem Lett, 2011):

Assays:
[1] = biological target: T1, Bombesin receptor subtype-3 (Homo sapiens, UniProt P32247); experiment: Agonist activity at human BRS3 by functional assay
T1 sequence (P32247 whole entry): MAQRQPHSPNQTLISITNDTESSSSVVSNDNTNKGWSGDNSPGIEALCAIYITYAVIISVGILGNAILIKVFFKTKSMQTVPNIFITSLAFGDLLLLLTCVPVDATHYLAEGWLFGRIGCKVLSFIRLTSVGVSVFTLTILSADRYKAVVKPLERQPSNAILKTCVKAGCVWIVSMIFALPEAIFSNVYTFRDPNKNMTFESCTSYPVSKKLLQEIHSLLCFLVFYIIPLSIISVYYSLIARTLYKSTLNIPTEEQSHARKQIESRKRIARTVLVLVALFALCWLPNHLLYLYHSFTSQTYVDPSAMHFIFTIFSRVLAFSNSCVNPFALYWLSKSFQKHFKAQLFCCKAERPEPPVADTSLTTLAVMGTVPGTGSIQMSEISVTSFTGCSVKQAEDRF

[2] = biological target: T2, Bombesin receptor subtype-3 (Mus musculus) (UniProt O54798); experiment: Agonist activity at mouse BRS3 by functional assay relative to control
T2 sequence (whole entry): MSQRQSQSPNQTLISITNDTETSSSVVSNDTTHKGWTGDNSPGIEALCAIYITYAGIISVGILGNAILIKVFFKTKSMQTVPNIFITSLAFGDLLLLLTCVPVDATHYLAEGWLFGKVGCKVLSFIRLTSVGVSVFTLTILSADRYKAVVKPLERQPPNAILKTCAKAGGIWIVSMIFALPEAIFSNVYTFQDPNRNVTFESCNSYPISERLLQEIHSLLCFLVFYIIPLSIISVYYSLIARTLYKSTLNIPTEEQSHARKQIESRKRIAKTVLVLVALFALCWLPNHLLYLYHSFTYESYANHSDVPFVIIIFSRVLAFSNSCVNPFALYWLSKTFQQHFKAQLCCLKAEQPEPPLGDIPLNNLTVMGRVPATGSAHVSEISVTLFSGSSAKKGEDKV
In short: (§1)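 HEK293AEQ cells expressing mouse BRS-3; bioluminescence read against log molar compound concentration. EC50 taken as the inflection point of the sigmoidal curve and normalized to the EC50 of an internal standard. Values under 2 µM with standard errors are means of at least three experiments; duplicate data are reported individually.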

[3] = biological target: T3, Bombesin receptor subtype-3 (Mus musculus, UniProt O54798); experiment: Agonist activity at mouse BRS3 by functional assay; in short: as §1
T3 sequence (O54798 whole entry): T2 sequence (whole entry)

[4] = biological target: T1, Bombesin receptor subtype-3; experiment: Binding affinity to human BRS3
[5] = Cmax in Sprague-Dawley rat at 1 mg/kg, iv or 4 mg/kg, po by LC/MS/MS; type: ADME, organism-based; conditions: in vivo
In short: (§2)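 Male Sprague–Dawley rats. Blood collected at various time points into lithium heparin tubes and centrifuged; plasma stored at -70 °C until analysis. Plasma extracted by protein precipitation and quantified by LC/MS/MS.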

[6] = Half life in Sprague-Dawley rat at 1 mg/kg, iv or 4 mg/kg, po; type: ADME, organism-based; conditions: in vivo; in short: as §2
[7] = Plasma clearance in Sprague-Dawley rat at 1 mg/kg, iv or 4 mg/kg, po; type: ADME, organism-based; in short: as §2
[8] = Bioavailability in Sprague-Dawley rat at 1 mg/kg, iv or 4 mg/kg, po; type: ADME, organism-based; conditions: in vivo; in short: as §2
[9] = Volume of distribution at steady state in Sprague-Dawley rat at 1 mg/kg, iv or 4 mg/kg, po; type: ADME, organism-based; conditions: in vivo, read-out: Vdss; in short: as §2
[10] = Mean residence time in Sprague-Dawley rat at 1 mg/kg, iv or 4 mg/kg, po; type: ADME, organism-based; conditions: in vivo; in short: as §2

SMILES	EC50 [1] [µM]	Activity [2] [%]	EC50 [3] [µM]	IC50 [4] [µM]	Cmax [5] [nM]	half-life [6] [min]	clearance [7] [mL/min/kg]	bioavailability [8] [%]	Vd [9] [L/kg]	MRT [10] [min]
CC(C)(C)NC(=O)NS(=O)(=O)c1cnccc1NCc1ccccc1	7.5	20	6.9	> 10	–	–	–	–	–	–
CC(C)NC(=O)NS(=O)(=O)c1cnccc1N[C@H]1C[C@H]2CC[C@@H]1C2 (racemic)	0.94	86	0.098	0.82	–	–	–	–	–	–
CN(C(=O)NS(=O)(=O)c1cnccc1N[C@@H]1C[C@H]2CC[C@@H]1C2)C(C)(C)C (racemic)	0.64	96	0.18	0.65	–	–	–	–	–	–
CC(C)(C)NC(=O)NS(=O)(=O)c1cnccc1N[C@@H]1C[C@H]2CC[C@]1(C)C2(C)C	1.7	88	0.09	0.66	–	–	–	–	–	–
CC(C)(C)NC(=O)NS(=O)(=O)c1cnccc1N[C@@H]1C[C@H]2CC[C@@H]1C2 (racemic)	–	101	–	–	–	–	–	–	–	–
CC(C)(C)NC(=N)NS(=O)(=O)c1cnccc1N[C@@H]1C[C@H]2CC[C@@H]1C2 (racemic)	> 10	13	7	9.7	–	–	–	–	–	–
CC(C)(C)c1cc(NS(=O)(=O)c2cnccc2N[C@@H]2C[C@H]3CC[C@@H]2C3)[nH]n1 (racemic)	4	113	0.27	0.25	–	–	–	–	–	–
CC(C)(C)NC(=O)NS(=O)(=O)c1cnccc1N[C@H]1C[C@H]2CC[C@@H]1C2 (racemic)	0.16	91	0.049	0.23	–	–	–	–	–	–
CC(C)(C)NC(=O)NS(=O)(=O)c1cnccc1NN1CCCC1	> 10	5	> 10	> 10	–	–	–	–	–	–
CC(C)(C)NC(=O)NS(=O)(=O)c1cnccc1NC1CCc2ccccc21 (racemic)	6.8	63	1.3	3.8	–	–	–	–	–	–
CC(C)(C)NC(=O)NS(=O)(=O)c1cnccc1N[C@H]1C[C@@H]2CC[C@H]1C2	0.72	93	0.11	0.63	–	–	–	–	–	–
CCC(C)(C)NC(=O)NS(=O)(=O)c1cnccc1NC1CC2CCC1C2 (racemic)	–	–	–	–	2000	15	26	41	0.3	11.4
O=S(=O)(Nc1nnc(C2CCC2)[nH]1)c1cnccc1N[C@@H]1C[C@H]2CC[C@@H]1C2 (racemic)	1.2	–	0.17	0.29	–	–	–	–	–	–
O=S(=O)(Nc1nc(C2CCC2)n[nH]1)c1cnccc1N[C@@H]1C[C@H]2CC[C@@H]1C2 (racemic)	–	84	–	–	–	–	–	–	–	–
CCC(C)(C)NC(=O)NS(=O)(=O)c1cnccc1N[C@@H]1C[C@H]2CC[C@@H]1C2 (racemic)	0.051	108	0.013	0.075	–	–	–	–	–	–
CC(C)NC(=O)NS(=O)(=O)c1cnccc1N[C@@H]1C[C@H]2CC[C@@H]1C2 (racemic)	0.44	88	0.086	0.51	–	–	–	–	–	–
CC(C)(C)NC(=O)NS(=O)(=O)c1cnccc1NC(C)(C)c1ccccc1	8.1	43	4.3	3	–	–	–	–	–	–
CC(C)(C)c1csc(NS(=O)(=O)c2cnccc2N[C@@H]2C[C@H]3CC[C@@H]2C3)n1 (racemic)	2.1	81	0.2	2.5	–	–	–	–	–	–
CC(C)c1n[nH]c(NS(=O)(=O)c2cnccc2N[C@@H]2C[C@H]3CC[C@@H]2C3)n1 (racemic)	4	72	0.41	0.77	–	–	–	–	–	–
CC(C)(C)NC(=O)NS(=O)(=O)c1cnccc1O[C@@H]1C[C@@H]2CC[C@H]1C2	1.6	77	0.32	0.88	–	–	–	–	–	–
O=S(=O)(Nc1nc(C2CCC2)n[nH]1)c1cnccc1NC1CC2CCC1C2 (single isomer, unassigned; faster eluting)	0.38	–	0.051	0.068	–	–	–	–	–	–
